The source of these data is ChEMBL document CHEMBL1158464, “Structure-activity relationships and cancer-cell selective toxicity of novel inhibitors of glioma-associated oncogene homologue 1 (Gli1) mediated transcription” (J Med Chem, 2009).

Data set [1] has as its target T1, Zinc finger protein GLI1 (Homo sapiens) (UniProt P08151).
T1 sequence (whole entry): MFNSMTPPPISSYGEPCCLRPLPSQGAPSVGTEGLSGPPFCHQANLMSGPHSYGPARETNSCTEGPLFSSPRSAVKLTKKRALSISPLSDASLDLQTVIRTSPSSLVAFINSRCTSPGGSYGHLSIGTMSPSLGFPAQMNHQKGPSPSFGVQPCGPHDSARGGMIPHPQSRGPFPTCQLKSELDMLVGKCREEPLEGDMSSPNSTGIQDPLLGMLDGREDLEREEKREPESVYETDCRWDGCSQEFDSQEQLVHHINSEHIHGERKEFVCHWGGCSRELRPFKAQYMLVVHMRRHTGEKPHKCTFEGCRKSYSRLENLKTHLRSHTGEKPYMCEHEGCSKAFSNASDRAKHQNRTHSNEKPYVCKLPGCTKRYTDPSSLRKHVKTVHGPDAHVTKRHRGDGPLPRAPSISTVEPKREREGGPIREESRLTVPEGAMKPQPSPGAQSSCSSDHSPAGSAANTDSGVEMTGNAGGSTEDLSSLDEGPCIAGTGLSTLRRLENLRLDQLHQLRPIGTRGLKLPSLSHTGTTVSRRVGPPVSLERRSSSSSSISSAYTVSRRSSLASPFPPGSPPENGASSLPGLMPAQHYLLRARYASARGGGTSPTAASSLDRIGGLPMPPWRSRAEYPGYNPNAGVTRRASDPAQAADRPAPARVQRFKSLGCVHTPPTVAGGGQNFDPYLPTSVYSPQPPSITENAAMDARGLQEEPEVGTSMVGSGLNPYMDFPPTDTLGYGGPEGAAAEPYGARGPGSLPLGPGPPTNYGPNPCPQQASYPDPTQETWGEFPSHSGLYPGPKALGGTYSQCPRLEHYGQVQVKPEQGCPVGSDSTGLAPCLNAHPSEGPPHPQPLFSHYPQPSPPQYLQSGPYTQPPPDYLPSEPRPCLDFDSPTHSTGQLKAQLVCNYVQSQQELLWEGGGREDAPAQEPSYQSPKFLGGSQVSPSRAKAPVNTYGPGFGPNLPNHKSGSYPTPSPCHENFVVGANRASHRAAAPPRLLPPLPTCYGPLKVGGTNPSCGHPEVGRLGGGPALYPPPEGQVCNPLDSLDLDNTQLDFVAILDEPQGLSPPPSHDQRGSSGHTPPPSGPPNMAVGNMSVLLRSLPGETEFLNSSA
In words: Inhibition of exogenously transfected human Gli1-mediated transcriptional activity in mouse C3H10T1/2 cells at 20 uM after 24 hrs by luciferase reporter gene assay. The class given is cell-based. Conditions: C3H 10T1/2. The essentials:
(§1)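 They were replated 18 h later, given compound or DMSO 6 h after plating, and exposed for 24 h at 37 °C, 5% CO2. Lysate was read by dual luciferase as firefly/Renilla, triplicate, DMSO = 0%. IC50 came from curve fitting.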
In general terms: Reporter assays use an easily measured gene product as a stand-in for the process of interest.

The test system of the next data set is HepG2. In words: Cytotoxicity against human HepG2 cells at 40 uM/well after 68 hrs by alamar blue assay. The format is functional, cell-based. The method in brief: (§2)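 Cells plated in appropriate medium 24 h before compound. A 10 mM DMSO stock was diluted in EMEM to 160 µM (4×) and added in triplicate to a final 40 µM. Incubated 68 h at 37 °C, then Alamar Blue for 4 h at 37 °C. Fluorescence read at ex 510/em 590 nm. Viability taken relative to DMSO control wells.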
In general terms: Resazurin is reduced to fluorescent resorufin, in cell work by metabolically active cells.

Data set [2] concerns the target T1, Zinc finger protein GLI1 (Homo sapiens). The data set is described as follows: Inhibition of exogenously transfected human Gli1-mediated transcriptional activity in mouse C3H10T1/2 cells at 40 uM after 24 hrs by luciferase reporter gene assay. The class given is cell-based. Conditions: C3H 10T1/2. The method in brief:
as §1

In the next data set the test system is MDA-MB-231. In words: Cytotoxicity against human MDA-MB-231 cells at 40 uM/well after 68 hrs by alamar blue assay. The class given is functional, cell-based. The essentials:
as §2

The test system of the next data set is BJ. The data set is described as follows: Cytotoxicity against human TERT-immortalized human BJ cells at 40 uM/well after 68 hrs by alamar blue assay. The class given is cell-based. The method in brief:
as §2

A further data set has as its system DU-145. The data set is described as follows: Cytotoxicity against human DU145 cells at 40 uM/well after 68 hrs by alamar blue assay. The class given is functional, cell-based. The method in brief: as §2
For a further data set, the system named is SJRH30. In words: Cytotoxicity against human Rh30 cells at 40 uM/well after 68 hrs by alamar blue assay. The format is functional, cell-based. The essentials:
as §2

Another data set concerns Raji. In words: Cytotoxicity against human Raji cells at 40 uM/well after 68 hrs by alamar blue assay. The format is functional, cell-based. The essentials:
as §2

The next data set relates to Daoy. In words: Cytotoxicity against human DaOY cells at 40 uM/well after 68 hrs by alamar blue assay. The class given is functional, cell-based. The essentials:
as §2

Another data set concerns LN-229. In words: Cytotoxicity against human LN229 cells at 40 uM/well after 68 hrs by alamar blue assay. The class given is functional, cell-based. The essentials: as §2

Active and inactive are the calls of the source. No cut-off for these calls is given here.

As to `C[C@H](CNC(=O)Nc1ccc(O)cc1)c1cccc(C(=O)c2ccccc2)c1`, the inhibition entry in data set [1] and in data set [2] was “Active” throughout. In addition, the outcome with HepG2 and with LN-229 was inactive. For the same compound, the outcome in the data set on MDA-MB-231, in the data set with DU-145, in the data set with SJRH30, with Raji and in the data set with Daoy was Active. Further, the Activity result in the data set on BJ is “Toxic”.

In the case of `COc1ccc(CCNC(=O)[C@@H](C)c2cccc(C(=O)c3ccccc3)c2)cc1O`, the inhibition entry in data set [1] and in data set [2] was “Active” each time. Further, the result with HepG2 and in the data set with LN-229 was inactive. The result in the data set with MDA-MB-231, in the data set with DU-145, in the data set on SJRH30, in the data set with Raji and in the data set with Daoy was Active. Moreover, the Activity entry in the data set with BJ was “Non-toxic”.

On to `COc1ccc2c(c1)c(CC(=O)NCCc1ccc(O)cc1)c(C)n2C(=O)c1ccc(Cl)cc1`, for which the inhibition result in data set [1] and in data set [2] was “Active” in each case. Further, the outcome in the data set with HepG2 and in the data set with LN-229 was inactive. In addition, the outcome in the data set on MDA-MB-231, in the data set on DU-145, in the data set on SJRH30, in the data set with Raji and with Daoy was Active. The Activity result in the data set with BJ is listed as “Non-toxic”.

As to `C[C@H](COC(=O)NCCc1ccc(O)cc1)c1cccc(C(=O)c2ccccc2)c1`, the inhibition entry in [1] and in data set [2] was “Active” each time. Besides, the result with HepG2 and in the data set on LN-229 was inactive. Also, the outcome in the data set with MDA-MB-231, in the data set with DU-145, in the data set on SJRH30, in the data set with Raji and in the data set on Daoy was Active. For the same compound, the Activity entry with BJ is “Non-toxic”.

Turning to `COc1cc(CCNC(=O)[C@@H](C)c2cccc(C(=O)c3ccccc3)c2)ccc1O`, the inhibition result in data set [1] and in data set [2] was “Active” in each case. In addition, the result in the data set with HepG2 and in the data set with LN-229 was inactive. The result in the data set on MDA-MB-231, in the data set on DU-145, in the data set on SJRH30, with Raji and with Daoy was Active. Also, in the data set with BJ, the Activity entry was “Non-toxic”.

As to `C[C@H](C(=O)NCCc1ccc(Cl)cc1)c1cccc(C(=O)c2ccccc2)c1`, the inhibition entry in [1] and in data set [2] was “Active” throughout. Moreover, the outcome in the data set on HepG2 and with LN-229 was inactive. In addition, the result in the data set with MDA-MB-231, in the data set on DU-145, with SJRH30, in the data set with Raji and in the data set on Daoy was Active. Moreover, in the data set with BJ, the Activity result is recorded as “Non-toxic”.

As to `COc1ccc2cc([C@H](C)C(=O)NCCc3ccc(O)cc3)ccc2c1`, the inhibition result in [1] and in [2] was “Active” in each case. The result with HepG2 and with LN-229 was inactive. Further, the result in the data set on MDA-MB-231, in the data set with DU-145, with SJRH30, in the data set with Raji and in the data set with Daoy was Active. Also, the Activity entry in the data set on BJ is given as “Non-toxic”.

As for `COc1ccc(CCNC(=O)[C@@H](C)c2cccc(C(=O)c3ccccc3)c2)cc1`, the inhibition result in data set [1] and in data set [2] was “Active” in each case. The result in the data set on HepG2 and with LN-229 was inactive. For the same compound, the outcome in the data set with MDA-MB-231, in the data set on DU-145, in the data set on SJRH30, in the data set with Raji and in the data set with Daoy was Active. Moreover, the Activity result with BJ is given as “Non-toxic”.

On to `COCCN(CCc1ccc(O)cc1)C(=O)[C@@H](C)c1cccc(C(=O)c2ccccc2)c1`, for which the inhibition result in data set [1] and in data set [2] was “Active” throughout. The outcome in the data set on HepG2 and in the data set on LN-229 was inactive. For the same compound, the result in the data set on MDA-MB-231, with DU-145, in the data set with SJRH30, in the data set on Raji and in the data set on Daoy was Active. For the same compound, the Activity result with BJ is listed as “Non-toxic”.

Take `COc1ccccc1CCNC(=O)[C@@H](C)c1cccc(C(=O)c2ccccc2)c1`: the inhibition entry in [1] and in data set [2] was “Active” in each case. Also, the outcome in the data set on HepG2 and in the data set on LN-229 was inactive. In addition, the result in the data set on MDA-MB-231, in the data set on DU-145, in the data set on SJRH30, with Raji and in the data set on Daoy was Active. Besides, in the data set with BJ, the Activity entry is listed as “Non-toxic”.

In the case of `COc1cccc(CCNC(=O)[C@@H](C)c2cccc(C(=O)c3ccccc3)c2)c1`, the inhibition entry in data set [1] and in data set [2] was “Active” each time. Also, the result in the data set on HepG2 and in the data set with LN-229 was inactive. Also, the outcome in the data set on MDA-MB-231, with DU-145, in the data set with SJRH30, in the data set on Raji and in the data set on Daoy was Active. Also, in the data set with BJ, the Activity result is “Non-toxic”.

As for `C[C@H](C(=O)NCc1ccc(O)cc1)c1cccc(C(=O)c2ccccc2)c1`, the inhibition entry in data set [1] and in data set [2] was “Active” throughout. For the same compound, the result with HepG2 and in the data set with LN-229 was inactive. The result in the data set on MDA-MB-231, in the data set on DU-145, in the data set with SJRH30, with Raji and in the data set with Daoy was Active. Moreover, the Activity result with BJ is listed as “Non-toxic”.

As for `C[C@H](COC(=O)Nc1ccc(O)cc1)c1cccc(C(=O)c2ccccc2)c1`, the inhibition entry in data set [1] and in data set [2] was “Active” throughout. In addition, the outcome with HepG2 and in the data set with LN-229 was inactive. Besides, the result with MDA-MB-231, with DU-145, in the data set on SJRH30, with Raji and in the data set with Daoy was Active. The Activity result with BJ is “Non-toxic”.

With `C[C@H](CNC(=O)NCCc1ccc(O)cc1)c1cccc(C(=O)c2ccccc2)c1`, the inhibition entry in data set [1] and in data set [2] was “Active” each time. Also, the outcome in the data set on HepG2 and in the data set on LN-229 was inactive. Also, the result in the data set with MDA-MB-231, in the data set on DU-145, in the data set with SJRH30, with Raji and with Daoy was Active. Also, the Activity result in the data set on BJ was “Toxic”.
